Marks after values point to notes of the source that are not given here.
What was measured:
TRH-R1 [1] = biological target: T1, TRH-R1 (Mus musculus, UniProt P21761); assay: Receptor binding assay, competition with [3H][Nτ
T1 sequence (P21761 1-393): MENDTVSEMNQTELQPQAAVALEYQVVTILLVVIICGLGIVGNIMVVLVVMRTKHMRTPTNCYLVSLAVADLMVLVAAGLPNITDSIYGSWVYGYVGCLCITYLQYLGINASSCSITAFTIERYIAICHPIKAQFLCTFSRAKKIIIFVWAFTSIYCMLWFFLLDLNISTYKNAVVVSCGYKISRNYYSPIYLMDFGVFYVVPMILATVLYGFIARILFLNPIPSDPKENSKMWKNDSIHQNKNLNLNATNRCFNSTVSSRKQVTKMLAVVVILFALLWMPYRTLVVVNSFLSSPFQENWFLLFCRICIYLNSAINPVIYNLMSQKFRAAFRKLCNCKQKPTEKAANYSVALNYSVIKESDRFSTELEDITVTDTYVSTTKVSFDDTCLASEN

TRH-R2 [2] = assay: Receptor binding assay, competition with [3H][Nτ; conditions: ratio of Ki at TRH-R1 and TRH-R2; direction differs between compounds
TRH-R1 [3] = biological target: T1, TRH-R1; assay: Signaling; assay type: cell-based
Method in brief: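 HEK 293EM cells stably expressing TRH-R1, grown in DMEM with 10 % FBS and hygromycin, were seeded at 1.5 × 10^5 cells/well. After 16 h they were calcium-phosphate co-transfected with CREB and a CREB-driven luciferase reporter. Various concentrations of test compound were added in 1 % FBS medium for 6 h at 37 °C. Lysate luminescence was then read for 10 s, with 0.4 mM luciferin and 2 mM ATP. Data are from duplicates in three experiments.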

TRH-R2 [4] = assay: Signaling; assay type: cell-based; conditions: ratio of EC50 at TRH-R1 and TRH-R2
Method in brief: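 HEK 293EM cells stably expressing TRH-R1 or TRH-R2 were co-transfected with CREB and a CREB-luciferase reporter by calcium phosphate. […] Lysates were read by luminescence (0.4 mM luciferin, 2 mM ATP, 10 s). EC50 (μM) was found at each subtype, mean ±SD, duplicates, three experiments.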

Swiss albino mice = assay: Antagonism of pentobarbital-induced sleeping time; assay type: in vivo; conditions: 10 μmol kg^−1 i.v.; for Sleep Time: pentobarbital 50 mg kg^−1 i.p. 10 min later, mean ± SEM; for Decrease in Sleep Time: (1−S/C)×100 relative to control, negative = increase; for effect on pentobarbital-induced sleeping time (in words): compared with control group
mice [5] = assay: Pentylenetetrazole; assay type: in vivo; conditions: 10 μmol kg^−1 i.v. 10 min prior to PTZ 65 mg kg^−1 i.p.; mean ± SEM
mice [6] = assay: Maximal electric shock; assay type: in vivo; conditions: 10 μmol kg^−1 i.v. 10 min prior to MES 45 mA for 0.2 s; mean ± SEM
Method in brief: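 Male Swiss albino mice (20–30 g, n = 6–8/group) received saline vehicle or test compound at 10 μmol kg−1 i.v. via the tail vein. MES (45 mA, corneal electrode, 0.2 s) was applied 10 min later, and the duration of tonic hind limb extension was recorded. Data were analysed by one-way ANOVA with Tukey test versus saline.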

For `CCCc1nc(C[C@H](NC(=O)[C@@H]2CCC(=O)N2)C(=O)N2CCC[C@H]2C(N)=O)cn1C` [Compd 10 a, L-pGlu-L-His(1-methyl-2-propyl)-L-ProNH2], the Ki (TRH-R1 [1]) was 0.32 µM, the “Fold Selectivity (Ki)” value (TRH-R2 [2]) was 1.9 and the EC50 (TRH-R1 [3]) was 0.29 µM. The “Fold Selectivity (EC50)” value (TRH-R2 [4]) was 11, the “Sleep Time” value (Swiss albino mice) was 41.7 ± 6.1 ^[b] min and the “Decrease in Sleep Time” value (Swiss albino mice) was 52.7%. For the same molecule, the “effect on pentobarbital-induced sleeping time (in words)” value (from here on “effect”) (Swiss albino mice) was “significant decrease in sleeping time”.

`CC(C)c1nc(C[C@H](NC(=O)[C@@H]2CCC(=O)N2)C(=O)N2CCC[C@H]2C(N)=O)cn1C` [Compd 10 b, L-pGlu-L-His(1-methyl-2-isopropyl)-L-ProNH2] was tested, and the Ki (TRH-R1 [1]) was > 50 µM, the EC50 (TRH-R1 [3]) was > 50 µM and the “Sleep Time” value (Swiss albino mice) was 66.2 ± 9.8 min. The “Decrease in Sleep Time” value (Swiss albino mice) was 25.1% and the “effect” value (Swiss albino mice) was “significant decrease in sleeping time”.

For `Cn1cc(C[C@H](NC(=O)[C@@H]2CCC(=O)N2)C(=O)N2CCC[C@H]2C(N)=O)nc1C(C)(C)C` [Compd 10 c, L-pGlu-L-His(1-methyl-2-tert-butyl)-L-ProNH2], the Ki (TRH-R1 [1]) was > 50 µM, the EC50 (TRH-R1 [3]) was > 50 µM and the “Sleep Time” value (Swiss albino mice) was 59.6 ± 5.5 min. For the same molecule, the “Decrease in Sleep Time” value (Swiss albino mice) was 32.5%.

`CCCC1=NC=CC=CC=C2CN1C=C2C[C@H](NC(=O)[C@@H]1CCC(=O)N1)C(=O)N1CCC[C@H]1C(N)=O` [Compd 10 h, L-pGlu-L-His(1-benzyl-2-propyl)-L-ProNH2] was tested, and the “Sleep Time” value (Swiss albino mice) was 105.1 ± 5.76 min, the “Decrease in Sleep Time” value (Swiss albino mice) was −18.8% and the “effect” value (Swiss albino mice) was “increased the sleeping time significantly”.

With `NC(=O)[C@@H]1CCCN1C(=O)[C@H](CC1=CN2CC1=CC=CC=CC1CCCCN=C12)NC(=O)[C@@H]1CCC(=O)N1` (stereo partly drawn) [Compd 10 l, L-pGlu-L-His(1-benzyl-2-cyclopentyl)-L-ProNH2] the “Sleep Time” value (Swiss albino mice) was 163.3 ± 18.7 ^[b, ^c] min, the “Decrease in Sleep Time” value (Swiss albino mice) was −84.7% and the “effect” value (Swiss albino mice) was “increased the sleeping time significantly”.

With `CCCc1nc(C[C@H](NC(=O)[C@@H]2CCCC(=O)N2)C(=O)N2CCC[C@H]2C(N)=O)cn1C` [Compd 16 h, L-pAad-L-His(1-methyl-2-propyl)-L-ProNH2] the “Sleep Time” value (Swiss albino mice) was 98.1 ± 9.4 min and the “Decrease in Sleep Time” value (Swiss albino mice) was −9.1%.

In the case of `CC(C)c1nc(C[C@H](NC(=O)[C@@H]2CCCC(=O)N2)C(=O)N2CCC[C@H]2C(N)=O)cn1C` [Compd 16 i, L-pAad-L-His(1-methyl-2-isopropyl)-L-ProNH2], the “Sleep Time” value (Swiss albino mice) is reported as 124.3 ± 5.8 min and the “Decrease in Sleep Time” value (Swiss albino mice) is reported as −38.2%.

In the case of `Cn1cc(C[C@H](NC(=O)[C@@H]2CCCC(=O)N2)C(=O)N2CCC[C@H]2C(N)=O)nc1C(C)(C)C` [Compd 16 j, L-pAad-L-His(1-methyl-2-tert-butyl)-L-Pro-NH2], the Ki (TRH-R1 [1]) is reported as > 50 µM, the EC50 (TRH-R1 [3]) is reported as > 50 µM and the “Sleep Time” value (Swiss albino mice) is reported as 93.1 ± 4.5 min. For the same molecule, the “Decrease in Sleep Time” value (Swiss albino mice) was −3.6%.

For `CN1C=C(C[C@H](NC(=O)[C@@H]2CCCC(=O)N2)C(=O)N2CCC[C@H]2C(N)=O)C2CCCCN=C21` (stereo partly drawn) [Compd 16 k], the “Sleep Time” value (Swiss albino mice) was 108.1 ± 14.4 min and the “Decrease in Sleep Time” value (Swiss albino mice) was −20.2%.

With `CN1C=C(C[C@H](NC(=O)[C@@H]2CCCC(=O)N2)C(=O)N2CCC[C@H]2C(N)=O)C23CC4CC(CN=C12)CC(C4)C3` [Compd 16 m, L-pAad-L-His[1-methyl-2-(adamantan-1-yl)]-L-ProNH2] the “Sleep Time” value (Swiss albino mice) was 76.0 ± 10.9 min and the “Decrease in Sleep Time” value (Swiss albino mice) was 15.4%.

For `Cn1cnc(C[C@H](NC(=O)[C@@H]2CCC(=O)C2)C(=O)N2CCC[C@H]2C(N)=O)c1` [Compd 21 a, (1 R)-3-Ocp-L-His(1-methyl)-L-ProNH2], the Ki (TRH-R1 [1]) was 0.17 µM, the “decrease in binding affinity for TRH-R1 relative to TRH” value (TRH-R1 [1]; Ki compared with TRH) was 10 fold and the “Fold Selectivity (Ki)” value (TRH-R2 [2]) was 10.6. For the same molecule, the EC50 (TRH-R1 [3]) was 0.05 µM, the “Fold Selectivity (EC50)” value (TRH-R2 [4]) was 24 and the “PTZ: Clonic Convulsions Frequency” value (mice [5]) was 1.3 ± 0.33 min⁻¹. The “PTZ: Clonic Convulsions Onset” value (mice [5]) was 153 ± 7 ^*^, ^** s and the “MES: Hind Limb Extension Duration” value (mice [6]) was 10.0 ± 0.60 s.

In the case of `CCn1cnc(C[C@H](NC(=O)[C@@H]2CCC(=O)C2)C(=O)N2CCC[C@H]2C(N)=O)c1` [Compd 21 b, (1R)-3-Ocp-L-His(1-ethyl)-L-ProNH2], the Ki (TRH-R1 [1]) is reported as 0.1 µM, the “Fold Selectivity (Ki)” value (TRH-R2 [2]) is reported as 3.2 and the EC50 (TRH-R1 [3]) is reported as 0.14 µM. The “Fold Selectivity (EC50)” value (TRH-R2 [4]) was 4.7, the “PTZ: Clonic Convulsions Frequency” value (mice [5]) was 1.3 ± 0.21 min⁻¹ and the “PTZ: Clonic Convulsions Onset” value (mice [5]) was 149 ± 8 ^*^, ^** s. For the same molecule, the “MES: Hind Limb Extension Duration” value (mice [6]) was 11.3 ± 1.4 s.

In the case of `CCCn1cnc(C[C@H](NC(=O)[C@@H]2CCC(=O)C2)C(=O)N2CCC[C@H]2C(N)=O)c1` [Compd 21 c, (1R)-3-Ocp-L-His(1-propyl)-L-ProNH2], the Ki (TRH-R1 [1]) is reported as 8.1 µM, the “Fold Selectivity (Ki)” value (TRH-R2 [2]) is reported as 1.5 and the EC50 (TRH-R1 [3]) is reported as 4.6 µM. For the same molecule, the “Fold Selectivity (EC50)” value (TRH-R2 [4]) was 4, the “PTZ: Clonic Convulsions Frequency” value (mice [5]) was 1.3 ± 0.21 min⁻¹ and the “PTZ: Clonic Convulsions Onset” value (mice [5]) was 68 ± 3 s. The “MES: Hind Limb Extension Duration” value (mice [6]) was 12.3 ± 0.90 s.

For `CC(C)n1cnc(C[C@H](NC(=O)[C@@H]2CCC(=O)C2)C(=O)N2CCC[C@H]2C(N)=O)c1` [Compd 21 d, (1R)-3-Ocp-L-His(1-isopropyl)-L-ProNH2], the Ki (TRH-R1 [1]) was > 50 µM, the EC50 (TRH-R1 [3]) was > 50 µM and the “Sleep Time” value (Swiss albino mice) was 123.2 ± 5.9 min. For the same molecule, the “Decrease in Sleep Time” value (Swiss albino mice) was −36.8%.

`CC(C)(C)C1=NC=CC=CC=C2CN1C=C2C[C@H](NC(=O)[C@@H]1CCC(=O)C1)C(=O)N1CCC[C@H]1C(N)=O` [Compd 22 c, (1R)-3-Ocp-L-His(1-benzyl-2-tert-butyl)-L-ProNH2] was tested, and the “Sleep Time” value (Swiss albino mice) was 91.6 ± 3.8 min and the “Decrease in Sleep Time” value (Swiss albino mice) was −1.9%.

With `NC(=O)[C@@H]1CCCN1C(=O)[C@H](CC1=CN2CC1=CC=CC=CC1CCN=C12)NC(=O)[C@@H]1CCC(=O)C1` (stereo partly drawn) [Compd 22 d, (1R)-3-Ocp-L-His(1-benzyl-2-cyclopropyl)-L-ProNH2] the “Sleep Time” value (Swiss albino mice) was 104.9 ± 5.5 min and the “Decrease in Sleep Time” value (Swiss albino mice) was −16.7%.

`CCCc1nc(C[C@H](NC(=O)[C@@H]2CCC(=O)C2)C(=O)N2CCC[C@H]2C(N)=O)cn1C` [Compd 22 h, (1R)-3-Ocp-L-His(1-methyl-2-propyl)-L-ProNH2] was tested, and the Ki (TRH-R1 [1]) was > 50 µM, the EC50 (TRH-R1 [3]) was > 50 µM and the “Sleep Time” value (Swiss albino mice) was 80.2 ± 2.4 min. For the same molecule, the “Decrease in Sleep Time” value (Swiss albino mice) was 10.7%.

For `CC(C)c1nc(C[C@H](NC(=O)[C@@H]2CCC(=O)C2)C(=O)N2CCC[C@H]2C(N)=O)cn1C` [Compd 22 i, (1R)-3-Ocp-L-His(1-methyl-2-isopropyl)-L-ProNH2], the Ki (TRH-R1 [1]) was > 50 µM, the “Sleep Time” value (Swiss albino mice) was 39.8 ± 5.5 ^[b, ^c] min and the “Decrease in Sleep Time” value (Swiss albino mice) was 55.6%.

With `Cn1cc(C[C@H](NC(=O)[C@@H]2CCC(=O)C2)C(=O)N2CCC[C@H]2C(N)=O)nc1C(C)(C)C` [Compd 22 j, (1R)-3-Ocp-L-His(1-methyl-2-tert-butyl)-L-ProNH2] the “Sleep Time” value (Swiss albino mice) was 89.8 ± 3.0 min and the “Decrease in Sleep Time” value (Swiss albino mice) was −0.01%.

`CN1C=C(C[C@H](NC(=O)[C@@H]2CCC(=O)C2)C(=O)N2CCC[C@H]2C(N)=O)C2CCCCCN=C21` (stereo partly drawn) [Compd 22 k, (1R)-3-Ocp-L-His(1-methyl-2-cyclohexyl)-L-ProNH2] was tested, and the “Sleep Time” value (Swiss albino mice) was 106.2 ± 3.0 min and the “Decrease in Sleep Time” value (Swiss albino mice) was −18.1%.
